Rows were chosen to be rich in hits. Some 4.2% of all compounds tested hit in one or more screens of this group.
KCNQ1 act: potentiates or activates the human KCNQ1 potassium channel; P51787; CHO-K1 KCNQ1, thallium flux FluxOR fluorescence; active compounds read high; B-score at 10 µM; 310,000 tested, 0.35% active;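 active = fluorescence ratio B-score, a plate-corrected score, at least three library SD, with initial intensity B-score within 5 SD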
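Doses: Single concentration per compound, DMSO matched to controls | Test system: KCNQ1-transfected CHO-K1 cells | Timing: 90 min dye loading and 20 min compound exposure, both at room temperature | Measured by: Kinetic FluxOR thallium fluorescence, 10-s 1-Hz baseline, 110-s post-stimulus read | Medium: Assay buffer with matched DMSO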
KCNQ1 inh: human KCNQ1 channel inhibition | 310,000 tested, 1.3% active | P51787 | CHO-K1 KCNQ1, FluxOR thallium flux fluorescence; active compounds read high | B-score at 10 µM;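 active = compounds whose thallium flux B-score, printed positive for inhibition, exceeds three library SD while starting fluorescence stays within three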;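 also: channel opened by potassium depolarization with thallium stimulus after 20 min compound exposure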
AI-2 QS mod: modulators of Vibrio harveyi AI-2 quorum sensing system; activity change, % at 7.5 µM; Vibrio harveyi JMH597 AI-2 luminescence/OD600 ratio, 9 h; active compounds read low; strain lacks LuxN and CqsS sensors; 0 = neutral-control median; AID 2094; 300,000 tested, 0.4% active; in the data active = activity change below about -75%, passing the limit was not always enough; inconclusive = no clear call, values can overlap the other calls;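 also: luminescence divided by OD600 gain over 9 h not by final OD600 alone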
Cl transport mod: modulators of human KCC2 chloride dependent transport; AID 1456; B-score of Tl+ flux slope (higher = more flux/activation; lower = inhibition) at 10 µM; KCC2 cells, thallium flux FluoZin-2 fluorescence; 190,000 tested, 2.2% active;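 active = thallium flux slope and its plate-corrected score both differing from the plate sample mean at a set confidence after two filtering rounds, in either direction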;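 also: slope of fluorescence scaled to starting intensity during 10 to 20 s after thallium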
SUMO Mot1 rescue: inhibitors of SUMOylation pathway: yeast Mot1-301 growth rescue. S. cerevisiae Mot1-301 growth rescue, ATP luminescence, 38.5C; percent above DMSO median, 100 means doubled. 320,000 tested, 1% active. growth rescue, % at 18.8 µM;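 active = every valid replicate shows activation above 250% relative to neutral control wells; inactive = the rest, any valid replicate at or below 250%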;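 also: OY570 slx delta 5 strain wells were the positive control but not used for scaling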
hERG rescue: compounds protecting human hERG from proarrhythmic drug block; AID 1511; activation (rescue from dofetilide block), less the hit threshold, % at 10 µM; CHO-hERG, FluxOR thallium flux, dofetilide IC70 present; Q12809; 310,000 tested, 0.51% active;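 active = activation above the mean of controls blocked by dofetilide plus 5 SD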;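 also: thallium influx through hERG after potassium depolarization seen as dye fluorescence rise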
Target sequence (Q12809 whole entry, looked up): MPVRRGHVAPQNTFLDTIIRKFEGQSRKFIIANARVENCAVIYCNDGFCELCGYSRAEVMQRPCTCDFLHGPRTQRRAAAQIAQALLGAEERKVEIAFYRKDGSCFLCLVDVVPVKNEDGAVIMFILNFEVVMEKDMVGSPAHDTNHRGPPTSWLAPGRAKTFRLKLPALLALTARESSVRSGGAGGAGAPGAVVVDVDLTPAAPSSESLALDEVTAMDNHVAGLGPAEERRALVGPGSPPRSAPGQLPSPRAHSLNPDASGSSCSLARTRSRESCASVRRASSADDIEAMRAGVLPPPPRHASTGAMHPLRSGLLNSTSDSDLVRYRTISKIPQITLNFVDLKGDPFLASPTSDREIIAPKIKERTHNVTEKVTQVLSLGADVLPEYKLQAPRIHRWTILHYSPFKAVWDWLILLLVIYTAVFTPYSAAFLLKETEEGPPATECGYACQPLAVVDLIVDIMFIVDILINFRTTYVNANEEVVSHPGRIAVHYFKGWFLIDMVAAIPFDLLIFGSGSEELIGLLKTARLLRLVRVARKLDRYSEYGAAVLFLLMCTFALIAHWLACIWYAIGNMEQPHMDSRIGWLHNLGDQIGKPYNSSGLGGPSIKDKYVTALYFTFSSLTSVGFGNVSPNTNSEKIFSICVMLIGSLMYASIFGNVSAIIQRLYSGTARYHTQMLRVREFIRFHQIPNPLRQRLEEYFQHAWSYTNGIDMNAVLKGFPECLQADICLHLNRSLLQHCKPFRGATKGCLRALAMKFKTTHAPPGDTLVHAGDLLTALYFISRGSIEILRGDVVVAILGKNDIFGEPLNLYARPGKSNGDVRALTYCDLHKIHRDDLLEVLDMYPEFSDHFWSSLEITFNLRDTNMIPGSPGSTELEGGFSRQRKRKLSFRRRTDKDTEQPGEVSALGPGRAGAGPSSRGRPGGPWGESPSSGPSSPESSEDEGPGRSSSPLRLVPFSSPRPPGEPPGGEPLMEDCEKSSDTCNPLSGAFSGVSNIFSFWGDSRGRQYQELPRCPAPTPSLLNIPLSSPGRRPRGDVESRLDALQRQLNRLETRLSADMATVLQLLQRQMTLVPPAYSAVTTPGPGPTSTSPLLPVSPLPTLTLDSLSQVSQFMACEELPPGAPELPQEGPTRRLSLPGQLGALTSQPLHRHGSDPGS
Mot1 SUMO dose: SUMO pathway inhibitors in yeast Mot1-301 growth | shares compounds with SUMO Mot1 rescue | S. cerevisiae Mot1-301 galactose growth, ATP luminescence, 24 h; -100 = growth of slx-deleted rescue strain | growth activity, percent, % at 42 µM | 2,300 tested, under 10 active | AID 493004;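 active = Signal drops as the depositor expects, and the fitted half-maximal dose is no more than ten times the top valid tested dose; inconclusive = Poor fit, or a flat curve whose signal drops by 30% to 70%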;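 also: more negative values mean stronger growth rescue toward the control strain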
The depositor's hits bear a star; i = inactive; u = inconclusive; x = no result shown; + = active, no number; ! = not active in a repeat; [ ] = dose if it differs, or a comment.

SMILES | KCNQ1 act | KCNQ1 inh | AI-2 QS mod | Cl transport mod | SUMO Mot1 rescue | hERG rescue | Mot1 SUMO dose
Cn1nc(C(F)(F)F)c(CO)c1Sc1ccc(F)cc1 | i | i | 13.3 | -0.214 | -11.6 | -5.4 | x
O=S(=O)(NCc1ccc(Cl)cc1)c1cnc[nH]1 | i | i | 14.1 | 0.653 | + | -0.7 | 0.9
Nc1cc(=O)[nH]c(SCC(=O)N2CCC(Cc3ccccc3)CC2)n1 | x | x | x | x | 41.5 | x | x
CCCc1cc(=O)[nH]c2nnc(SCC(=O)Nc3cc(C)on3)n12 | i | i | 18.8 | x | -1.9 | -1.1 | x
CCOC(=O)c1ccc(CNC(=O)c2cc(C(C)(C)C)oc2C)o1 | i | i | 12.5 | -0.355 | 1.3 | -8.6 | x
Cc1ccccc1C(=O)Nc1ccccc1N1CCN(C(=O)c2ccccc2)CC1 | i | i | 21.6 | x | -24.8 | -20.0 | x
CCCCc1ccc(S(=O)(=O)NNC(=S)NCc2ccco2)cc1 | i | i | 4.8 | -1.58 | 544.6* | -13.9 | 0.5
CCOc1cc(C(=O)OC(C(=O)NC(=O)NC)c2ccccc2)ccc1OCC(=O)N1CCOCC1 (stereo not given) | x | x | x | x | 38.7 | x | x
CCOC(=O)C1(Cc2cccc(Cl)c2)CCCN(C(=O)C(C)(C)C)C1 (stereo not given) | i | i | 4.1 | x | 25.8 | -7.1 | x
O=C(NNC1=NC2(CCCC2)Cc2ccccc21)c1ccncc1 | i | i | 1.8 | 0.714 | 1.2 | -2.1 | x
CC(=O)N(C(C)=O)C1=C(C#N)C2(CCCCC2)Cc2ccccc21 | i | i | 6.1 | -0.793 | 871.4* | -6.2 | -1.5
COc1ccccc1CNC(=O)[C@H](C)NC(=O)C1CCN(C(=O)[C@@H](N)CC(C)C)CC1 | i | i | -2.8 | x | 617.8* | -8.3 | -0.2
O=S(=O)(NCC1CCCN(Cc2ccccc2O)C1)c1cccc2cccnc12 (stereo not given) | i | i | 0.8 | x | 383.9* | -5.2 | 1.9
O=C(CC(c1ccccc1)c1ccccc1)NCCOCc1ccccc1 | i | i | 20.5 | x | 403.2* | -7.5 | 0.2
O=[N+]([O-])c1cc2c(c(CSc3nnnn3-c3ccc(O)cc3)c1)OCOC2 | i | i | 18.3 | -1.24 | 6.9 | -10.0 | x
CN(c1ccccc1)c1ccc(/C=C/[N+](=O)[O-])cc1 | i | i | u | -0.00196 | 803.8* | -5.1 | -2.6
O=C(NCCN1CCCC1=O)C1CCC(=O)N(CCc2cccc(F)c2)C1 (stereo not given) | i | i | 11.5 | x | -0.2 | -10.5 | x
O=S(=O)(c1ccccc1Br)N1CCC(O)(c2cccnc2)CC1 | i | i | 20.7 | 0.0804 | 9.3 | -7.0 | x
Cc1ccc(-n2[nH]c(C)c(/C=N/c3ccccn3)c2=O)cc1 | i | i | 7.2 | x | 17.2 | -7.3 | x
Cc1cc(Nc2nc3c(c(=O)n(C)c(=O)n3C)n2C)n(-c2ccc(Cl)cc2)n1 | i | i | 12.7 | -0.124 | + | -1.9 | 0.3
Cc1cc(-c2ccc(Cl)cc2Cl)c(C#N)c(=O)[nH]1 | i | i | 28.2 | -1.63 | 418.3* | -12.8 | 0.9
Cc1ccc(S(=O)(=O)N2CCOCC2)cc1NC(=O)COC(=O)CNC(=O)c1ccccc1 | i | i | 4.2 | 0.292 | 531.6* | -0.8 | 0.4
CCn1nccc1C(=O)Nc1ccccc1OC | i | i | 11.8 | x | 747.0* | -3.8 | -0.1
O=S(=O)(Nc1ccc(N2CCOCC2)cc1)c1cccs1 | i | i | 28.0 | 1.35 | 579.3* | -6.3 | 0.5
Cc1ccnc(NC(=O)c2ccc(Br)s2)c1 | i | i | 3.0 | x | 618.3* | -3.4 | -2.1
SMILES | KCNQ1 act | KCNQ1 inh | AI-2 QS mod | Cl transport mod | SUMO Mot1 rescue | hERG rescue | Mot1 SUMO dose
Cc1occc1-c1nnc(SCC(=O)N2CCN(c3ccccc3)CC2)n1C | i | i | 10.0 | -0.553 | 494.6* | -2.0 | -0.4
O=C1OCc2cc(NS(=O)(=O)c3cccs3)ccc21 | i | i | 22.3 | 0.9 | 410.6* | -3.0 | -0.1
O=S(=O)(Nc1cccc2ccccc12)c1ccccc1 | i | i | 8.3 | -0.277 | x | -10.3 | x
CCn1cc(C(=O)N(C)c2ccc(OC)cc2OC)c2cc(OC)c(OC)cc2c1=O | i | i | 0.0 | x | 415.0* | -8.6 | -0.1
COC(=O)CNC(=O)CSc1ccccn1 | i | i | 13.6 | 0.174 | + | -8.5 | 0.4
COc1cc(NC(=O)c2ccccc2F)c(OC)cc1NC(=O)CN1CCCCC1 | i | i | 5.8 | x | 552.2* | -3.4 | -0.2
Cn1nc(OC(=O)Nc2ccc(F)cc2)cc1C(F)(F)F | i | i | 3.7 | x | -3.7 | -4.0 | x
O=[N+]([O-])c1cc2oc3c(c2c(C=NCc2ccccc2)c1O)CCCC3 | i | i | 38.4 | -0.296 | -10.0 | -2.2 | x
CCc1nc(SCC(=O)Nc2cc(C)on2)c2c(C)c(C)sc2n1 | i | i | 9.0 | 1.79 | x | -7.8 | x
O=C(Oc1cncc(Cl)c1)c1ccco1 | i | i | 18.7 | 0.846 | 11.2 | -9.0 | x
Cc1cccc(C)c1OCC(O)CN1CCc2ccccc2C1 (stereo not given) | i | i | 14.0 | x | 2.3 | -10.6 | x
CCc1nn(C)c(N)c1C | i | i | 8.8 | -0.0723 | 391.7* | -8.2 | 0.3
CN(C)CC/C=C1\c2ccccc2Sc2ccc(Cl)cc21 | i | i | 20.8 | 0.318 | 497.1*! | -14.3 | 0.3
O=C(NCc1ccccc1Cl)C1CCCN1C(=O)Nc1ccccc1 (stereo not given) | i | i | 7.0 | x | 2.7 | -4.8 | x
CC(C)N=C(NS(=O)(=O)NC(=O)c1ccccc1)c1ccccc1 | i | i | 26.9 | 1.01 | 456.2* | -12.2 | -0.4
CC(C)C1OC2(C)OC(=N)C1(C#N)C(C#N)(C#N)C2c1ccccc1 (stereo not given) | i | i | 53.3 | 0.0668 | 414.1* | -8.8 | 0.9
CCCOc1ccc([N+](=O)[O-])c(N)c1 | i | i | -46.1 | -0.526 | 788.4* | -0.6 | 0.3
CC(C)(C)c1ccc(C(=O)COC(=O)CN2C(=O)NC3(CCCC3)C2=O)cc1 | i | i | 11.1 | x | 522.3* | -11.7 | -0.3
CCCN1C(=O)c2ccccc2NC1c1ccc(C)cc1 (stereo not given) | i | i | 14.9 | 0.245 | 457.8* | -9.8 | 1.3
